GPR7 antagonist: human neuropeptides B/W receptor 1 antagonism; AID 1861; 290,000 compounds, 1.1% hits; inhibition, % at 4.4 µM; P48145; GPR7-expressing cells, fluorescence antagonist assay; in the data active = inhibition above about 16%, passing the limit was not always enough;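 also: cells stimulated with the agonist NPW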
EP2 mod: EP2 receptor (human) modulation; P43116; EP2-expressing cells, cAMP HTRF FRET, PGE2 co-stimulation; induction, % at 25 µM; 260,000 compounds, 0.83% hits; AID 940;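 active = compounds whose cAMP rise, as percent of the full-agonist control response, exceeds 60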;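 also: rat C6 glioma line stably carrying human EP2 under a CMV promoter; the protocol text gives 20 µM as final concentration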
Target sequence (P43116 whole entry, looked up): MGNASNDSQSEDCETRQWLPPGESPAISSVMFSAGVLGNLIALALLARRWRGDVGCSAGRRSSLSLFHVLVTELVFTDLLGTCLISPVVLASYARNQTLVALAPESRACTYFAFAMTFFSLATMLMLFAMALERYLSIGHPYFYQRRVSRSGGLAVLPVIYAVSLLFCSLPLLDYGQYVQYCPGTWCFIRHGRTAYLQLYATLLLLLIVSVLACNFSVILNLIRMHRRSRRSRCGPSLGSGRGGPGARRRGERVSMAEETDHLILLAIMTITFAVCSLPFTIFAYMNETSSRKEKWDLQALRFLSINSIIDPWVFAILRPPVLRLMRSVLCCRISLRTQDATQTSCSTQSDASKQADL
PGE2 EP2 inh: inhibitors of human EP2 prostaglandin E2 receptor | P43116 | inhibition, % at 25 µM | 260,000 compounds, 0.52% hits | AID 1422 | C6 glioma cells expressing human EP2, cAMP TR-FRET; cells stimulated with saturating PGE2;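 active = percent inhibition above 40 after rounding to a whole number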;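 also: rat C6 glioma host cells with rolipram phosphodiesterase inhibitor present; the protocol text gives 20 µM as final concentration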
OX1R antag-1: antagonists of human orexin 1 receptor | O43613 | CHO/OX1R cells, Fluo-8 calcium fluorescence, orexin A | inhibition, % at 5 µM | 330,000 compounds, 0.43% hits | AID 434989;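 active = inhibition above its plate's threshold, mean inhibition of all tested compounds on the plate plus 3 SD, cut at about 37% in these data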
OX1R antag-2: antagonists of human orexin 1 receptor (OX1R); AID 485270; O43613; inhibition, % at 6.6 µM; 330,000 compounds, 1.8% hits; OX1R-expressing cells, FRET antagonist read-out; in the data active = inhibition mostly above about 38%, no sharp cut-off; inactive = mostly below about 40%
CHO parental Ca: signal in parental CHO cells, OX1R antagonist counter-screen. parental CHO-K1, ATP-induced calcium, Fluo-8 fluorescence. inhibition, % at 5.6 µM. 330,000 compounds, 0.63% hits. AID 463079;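 active = inhibition above that plate's mean sample inhibition plus 3 SD, cut at about 26% in these data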
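Material – parental CHO cells · Reagent – ATP stimulus · Compound – single nominal dose of 5.6 µM per compound · Detection – Fluo-8 fluorescence · Read-out basis – percent inhibition of calcium signal · Controls – ATP-challenged DMSO wells low, unchallenged DMSO wells high · Repeats – no replicates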
Numbers stand for hits; i = inactive; nt = not tested or not shown; ! = a repeat was not active. This is a sample that favours compounds with a hit; in the whole collection about 3.7% have one here.

SMILES	GPR7 antagonist	EP2 mod	PGE2 EP2 inh	OX1R antag-1	OX1R antag-2	CHO parental Ca
Cc1sc2ccccc2[n+]1CCCCS(=O)(=O)[O-]	nt	i	i	nt	nt	nt
Cc1ccc(S(=O)(=O)N2CCOCC2)cc1NC(=O)COC(=O)CCC(=O)c1cccs1	19	i	i	i	i	i
Cc1nnc(-c2ccccc2)c[n+]1[O-]	i	i	i	i	56.2	i
CCN(CC(=O)Nc1c(F)cccc1F)C(=O)CNC(=O)c1ccco1	nt	nt	nt	i	i	i
O=C(N/N=C/c1cccc(OC2CSC2)c1)c1ccccc1O	i	i	i	i	71.5	i
COc1ccccc1CCNC(=O)CSc1nnc2ccc(-c3ccncc3)nn12	i	i	i	i	39	i
Cc1ccc(Nc2nc3ccccc3c(=O)s2)cc1C	i	i	i	i	i	i
CCC1CCc2sc(C(=O)N3CCN(c4ccccn4)CC3)cc2C1 (centres undefined)	i	nt	nt	i	i	i
CC(C)CC(NC(=O)CCC(=O)OCC(=O)[C@@]1(O)CCC2[C@@H]3CCC4=CC(=O)C=C[C@]4(C)C3[C@@H](O)C[C@@]21C)C(=O)O (some centres undefined)	i	nt	nt	i	i	i
CCOCCCNc1ncnc2c1[nH]c1ccccc12	i	i	i	i	i	i
CCc1cccc(NC(=O)C2CCCN(S(=O)(=O)c3cccs3)C2)c1 (centres undefined)	i	nt	nt	i	52	i
Cc1cc(C(=O)NC2CCCc3c2cnn3-c2cccc(C)c2C)n(C)n1 (centres undefined)	i	nt	nt	i	i	55
Cc1cccc2cc(C(c3nnnn3C3CCCCC3)N3CCc4ccccc43)c(=O)[nH]c12 (centres undefined)	nt	108	i	nt	nt	nt
CCOC(=O)c1ccc(NC(=O)c2n[nH]c(=O)c3ccccc23)cc1	i	i	i	i	i	i
Cn1c(COc2ccc(Br)cc2)nnc1SCC(=O)c1ccccc1	nt	i	i	nt	nt	nt
COc1ccccc1NC(=O)c1ccc(NC(=O)COC(=O)c2cccnc2Cl)cc1	nt	nt	nt	i	i	i
Cc1ccc(C)c(OCC(=O)NNC(=O)c2ccc(NC(=O)C3CC3)cc2)c1	i	nt	nt	nt	nt	nt
CC(CC(=O)O)CC(=O)Nc1ccccc1C(=O)O (centres undefined)	i	i	i	i	i	i
CCN1CCN(C(=O)C2CCCN(S(=O)(=O)c3cccc4nsnc34)C2)CC1 (centres undefined)	i	nt	nt	i	52	i
COc1cccc(NC(=O)CSc2nc3cc4c(cc3cc2C#N)OCCO4)c1	nt	i	i	nt	nt	nt
CCOc1ccccc1N(C(=O)c1snc(C(N)=O)c1N)C(C(=O)NCCC(C)C)c1ccco1 (centres undefined)	i	i	i	i	i	i
COCCNC(=O)CCC(=O)NNc1nc2ccccc2c2nc(-c3ccccc3)nn12	i	i	i	i	72	i
O=C(Nc1ccccc1)Nc1nc(-c2ccccc2)cs1	i	i	i	i	i	i
Cc1noc(/C=C/Nc2ccc(F)cc2F)c1[N+](=O)[O-]	i	i	i	i	i	i
Cc1ccc2[nH]c3c(c2c1)CCCC3=O	i	i	i	i	i	i
SMILES	GPR7 antagonist	EP2 mod	PGE2 EP2 inh	OX1R antag-1	OX1R antag-2	CHO parental Ca
O=C(O)c1c(-c2c3ccc(=O)cc-3oc3cc(O)ccc23)cc2ccccc2c1-c1ccccc1	nt	i	42.2	nt	nt	nt
Cc1ccc(NC(=S)N(Cc2ccco2)C(C)c2cccs2)c(Cl)c1 (centres undefined)	i	i	i	i	i	i
O=C1/C(=C\c2ccc(O)cc2)SC(=S)N1c1cccnc1	i	i	i	i	i	58
Cc1ccc(C(=O)N(CCc2ccccc2)Cc2ccccc2)cc1S(=O)(=O)N1CCCCC1	nt	nt	nt	i	i	34.9
O=[N+]([O-])c1ccc(C[n+]2cccc3c4ccccc4ccc32)cc1	i	i	i	i	49	i
COc1cc(C2C(C(N)=O)=C(C)Nc3nc(CCCO)nn32)cc(OC)c1OC (centres undefined)	nt	i	i	i	i	i
CCc1nc(SCC(=O)c2c[nH]c3ccccc23)n[nH]1	i	i	i	i	i	i
c1ccc(-c2c(-c3ccccc3)n(Cc3ccco3)c3ncnc(NCCCn4ccnc4)c23)cc1	i	i	49	i	53	i
CCCCOc1ncnc2c1[nH]c1ccccc12	i	i	i	i	73	i
COc1cccc(NC(=O)CN(C)C(=O)CN2C(=O)c3ccc([N+](=O)[O-])cc3C2=O)c1	nt	nt	nt	i	47.9	i
O=C(CCN1C(=O)C2CC=CCC2C1=O)OCC(=O)c1ccc(F)cc1 (centres undefined)	nt	nt	nt	i	i	i
CC(O)C(NS(=O)(=O)c1ccc(Cl)cc1)C(=O)OCC(=O)Nc1cccnc1Cl (centres undefined)	25	i	i	i	i	i
COc1ccc(NC(=O)c2ccccc2)c([N+](=O)[O-])c1	i	i	i	i	i	i
OCc1ccncc1.OCc1ccncc1.[Cl][Pt]([Cl])([Cl])[Cl]	nt	i	69	nt	nt	nt
CC1CCN(C(=O)CSc2nnc3ccc(-c4cccnc4)nn23)CC1	nt	nt	nt	i	35	i
Cc1ccc(S(=O)(=O)N2CCN(c3ncnc4sccc34)CC2)cc1	i	nt	nt	i	i	37.4
CC(=O)Nc1ccc(S(=O)(=O)NCC(=O)OCC(=O)NC23CC4CC(CC(C4)C2)C3)cc1	i	i	i	i	i	i
O=C(Nc1ccccc1)Nc1ccc(F)c([N+](=O)[O-])c1	33	i	i	i	i	i
O=C1CCC(c2ccccc2)=NN1c1nc2ccccc2s1	nt	i	56	nt	nt	nt
O=C(O)c1cccc(NC(=O)c2ccc3c(c2)C(=O)N(CC2CCCO2)C3=O)c1 (centres undefined)	i	i	i	i	55.8	i
CCN(CC)CC(=O)NCC1(c2ccccc2)CCCC1	i	i	i	i	i	i
O=C(c1cc(F)cc(F)c1)N1CCCC(c2noc(-c3ccccn3)n2)C1 (centres undefined)	nt	i	i	nt	nt	nt
CC1Cc2cc(/C(O)=C3/C(=O)C(=O)N(Cc4cccnc4)C3c3cccc(O)c3)ccc2O1 (centres undefined)	i	nt	nt	i	i	i
CCC(CC)C(=O)Nc1ccc([N+](=O)[O-])cn1	i	i	i	i	i	i
CC1CCN(c2nc3c(c(=O)[nH]2)CN(Cc2ccc(F)c(F)c2)CC3)CC1	nt	i	i	nt	nt	nt
SMILES	GPR7 antagonist	EP2 mod	PGE2 EP2 inh	OX1R antag-1	OX1R antag-2	CHO parental Ca
CCN1CCN(c2ccc(NC(=O)c3ccccc3F)cc2)CC1	nt	i	59.5	nt	nt	nt
CSC1=NSC2=NC(=O)/C(=C\c3cccs3)C(=N)N12	i	i	i	i	i	i
Cc1sc2ncnc(SCC(=O)NCc3ccc4c(c3)OCO4)c2c1C	nt	i	i	nt	nt	nt
CCc1nnc(N/N=C\c2ccc(OC(C)=O)c(OC)c2)n1N	i	nt	nt	i	44	i
CN1CCN(c2ccc(NC(=O)c3ccc([N+](=O)[O-])o3)cc2Cl)CC1	i	nt	nt	i	53.6	i
COc1ccc(NC(=O)COC(=O)C2CCN(C(=O)c3ccc(Cl)cc3)CC2)c([N+](=O)[O-])c1	nt	nt	nt	i	38	i
CC1CCN(C(=O)CSc2nc3ccccc3s2)CC1	i	i	nt	i	i	i

High-throughput results as filed in PubChem.
